Source: PubChem BioAssay (Broad Institute)
IDH1 R132H inh: inhibitors of human IDH1 R132H; AID 624101; inhibition, % at 10 µM; IDH1 R132H reductase, diaphorase/resazurin fluorescence, 60 min; actives 0.18% (n = 70,000); in the data active = inhibition above about 34%; inconclusive = no clear call, values can overlap the other calls; inactive = below about 11%;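 note: 0% = DMSO and 100% = no enzyme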
T cruzi growth-1: T. cruzi proliferation inhibition; T. cruzi beta-gal in NIH3T3, GalScreen luminescence, 90 h; inhibition, % at 8.34 µM; actives 5.9% (n = 77,000); AID 624255;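 active = mean inhibition above about 93%, with at least 55% of replicates each passing it, limit read from the data, passing the limit was not always enough; inconclusive = only one of those two conditions holds; inactive = neither condition holds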
KDM4C inh: KDM4C (human) demethylase inhibition | Q9H3R0 | GST-KDM4C 2-372, H3K9me3 peptide, LANCE TR-FRET | inhibition, % at 12.5 µM | actives 0.15% (n = 96,000);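 active = mean replicate inhibition above about 25%, with at least 55% of replicates also reaching it, limit read from the data, passing the limit was not always enough; inconclusive = only one of those two conditions met; inactive = neither condition met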
Target sequence (Q9H3R0 2-372 limits assumed): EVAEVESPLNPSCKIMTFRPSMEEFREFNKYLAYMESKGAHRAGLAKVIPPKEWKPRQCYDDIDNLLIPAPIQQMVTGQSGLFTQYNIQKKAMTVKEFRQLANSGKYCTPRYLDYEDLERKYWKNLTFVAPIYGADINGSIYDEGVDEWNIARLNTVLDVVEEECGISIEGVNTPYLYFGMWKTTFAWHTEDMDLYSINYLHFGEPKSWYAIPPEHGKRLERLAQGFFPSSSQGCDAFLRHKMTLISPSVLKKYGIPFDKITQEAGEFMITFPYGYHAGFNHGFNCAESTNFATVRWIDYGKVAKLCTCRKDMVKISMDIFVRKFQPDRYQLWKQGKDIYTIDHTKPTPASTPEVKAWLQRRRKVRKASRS
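Material: N-terminal GST-fused human GASC-1 (KDM4C) fragment, residues 2-372. Input: 10 nM enzyme. Incubation: enzyme reaction 30 min, then detection 60 min, both room temperature. Doses: one test concentration per compound. Read-out basis: inhibition from TR-FRET ratio decrease. Detection: LANCE TR-FRET, excitation 340 nm, emissions 618 and 671 nm.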
T cruzi growth-2: inhibitors of T. cruzi proliferation. AID 651739. T. cruzi beta-gal in NIH3T3, GalScreen luminescence, 90 h. shares compounds with T cruzi growth-1. inhibition, % at 8.35 µM. actives 72% (n = 5,600);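 active = mean replicate inhibition above about 95% and at least 55% of replicates individually reaching it, limit read from the data; inconclusive = only one of the two criteria is met; inactive = neither criterion is met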
T cruzi growth-3: blocks T. cruzi growth in NIH3T3 host cells. T. cruzi beta-gal in NIH3T3, GalScreen luminescence, 90 h. inhibition, % at 2.09 µM. shares compounds with T cruzi growth-1. actives 21% (n = 5,600);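 active = mean inhibition above about 95%, with at least 55% of replicates also reaching it, limit read from the data; inconclusive = meets just one of the two conditions; inactive = meets neither condition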;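 note: plate controls were neutral control median for no effect and positive control median for full effect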
NIH3T3 tox: kills mouse NIH/3T3 fibroblasts. shares compounds with T cruzi growth-1. NIH/3T3 viability, CellTiter-Glo ATP luminescence, 90 h. cytotoxicity (signal decrease), % at 8.35 µM. actives 14% (n = 5,600). AID 651742;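 active = mean signal decrease across replicates above about 35% based on untreated-well scatter, with enough replicates individually passing, limit read from the data; inconclusive = no rule stated though some were filed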;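 note: 0% = median of neutral control wells and 100% = median of positive control wells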
NIH3T3 tox 2: NIH/3T3 (mouse) viability loss; shares compounds with T cruzi growth-1; NIH/3T3 viability, CellTiter-Glo ATP luminescence, 90 h; inhibition, % at 24.9 µM; actives 56% (n = 5,600); AID 651744;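 active = mean loss of cell viability signal at or above a set limit, and enough replicates individually reaching it; inconclusive = meets only the mean limit or only the replicate share; inactive = meets neither condition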;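 note: 0% = median of neutral control wells and 100% = median of positive control wells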
Numbers without * were called inactive; ? = inconclusive; · = not tested or not shown. This is one part of a sample in which hits are shown more often than they occur.

SMILES	IDH1 R132H inh	T cruzi growth-1	KDM4C inh	T cruzi growth-2	T cruzi growth-3	NIH3T3 tox	NIH3T3 tox 2
C[C@H]1CN([C@@H](C)CO)C(=O)c2cccc(NC(=O)Nc3ccc(C(F)(F)F)cc3)c2O[C@H]1CN(C)Cc1ccc(Oc2ccccc2)cc1	-3.5	92.8	-1.3	·	·	·	·
Cc1ccc2nc(-c3cccnc3)cc(C(=O)Nc3ccc(CC(=O)O)cc3)c2c1	0.2	·	·	·	·	·	·
O=C(CC1CC1)Nc1ccc2c(c1)[C@@H]1C[C@H](CC(=O)N3CCCCC3)O[C@H](CO)[C@@H]1O2	-1.8	11.3	-2.1	·	·	·	·
Cc1ccc(S(=O)(=O)Nc2ccc3c(c2)C(=O)N([C@H](C)CO)C[C@@H](C)[C@@H](CN(C)Cc2ccc4c(c2)OCO4)OCCCC[C@@H](C)O3)cc1	1.6	?	-1.7	105.4*	81.3	29.4	102.0*
N#C[C@@H]1[C@@H](c2ccccc2)[C@@H](CO)N1C(=O)C1CCCC1	·	55.4	-1.9	·	·	·	·
Cc1cc(C)nc(SC(C)C(=O)Nc2ccccc2)n1 (configuration not stated)	-0.2	·	·	·	·	·	·
Cc1ccc(-c2ccc3c(c2)O[C@H](CN(C)C(=O)NC(C)C)[C@H](C)CN([C@@H](C)CO)S3(=O)=O)cc1	-3.8	35.0	-2.3	·	·	·	·
Cn1c(SCC(=O)Nc2ccc(Cl)c(Cl)c2)nnc1-c1ccc(Cl)c(Cl)c1	0.0	·	·	·	·	·	·
CC(C)NC(=O)N(C)C[C@H]1Oc2cc(-c3ccncc3)ccc2S(=O)(=O)N([C@H](C)CO)C[C@@H]1C	0.5	107.0*	-1.2	86.6	57.7	0.9	10.5
C[C@@H]1CCCCO[C@@H](CN(C)S(=O)(=O)c2ccc(Cl)cc2)[C@@H](C)CN([C@@H](C)CO)C(=O)c2cc(NS(=O)(=O)c3cccs3)ccc2O1	·	91.3	1.1	·	·	·	·
CN(C)C(=O)c1ccc(-c2ccc([C@@H]3[C@H](CO)N4CCCCN(C(=O)C5CCC5)C[C@@H]34)cc2)cc1	·	105.9*	·	103.0*	?	16.3	13.5
C[C@@H]1CCCCO[C@H](CN(C)S(=O)(=O)c2cccs2)[C@H](C)CN([C@@H](C)CO)C(=O)c2cc(NC(=O)Nc3ccccc3)ccc2O1	·	98.9*	-1.8	101.2*	28.8	1.0	29.5*
C[C@@H]1CN([C@H](C)CO)S(=O)(=O)c2ccc(C#Cc3ccc(F)cc3)cc2O[C@@H]1CN(C)S(=O)(=O)c1ccc(F)cc1	-0.2	?	0.9	?	111.9*	12.2	70.7*
COC(=O)c1c(C)nc(C)c(C(=O)OC)c1-c1csc(S(=O)(=O)N2CCSCC2)c1	-1.2	·	·	·	·	·	·
Cc1cc(S(=O)(=O)NC2CCCCC2)ccc1OCC(=O)O	-0.4	·	·	·	·	·	·
Cc1ccc(S(=O)(=O)N(C)C[C@@H]2Oc3c(NC(=O)Nc4ccccc4)cccc3C(=O)N([C@@H](C)CO)C[C@@H]2C)cc1	0.2	19.0	-1.5	·	·	·	·
CC(NS(=O)(=O)c1ccccc1)C(=O)Nc1ccccc1C(F)(F)F (configuration not stated)	0.1	·	·	·	·	·	·
COCC(=O)N(C)C[C@H]1[C@H](c2ccc(-c3cccnc3)cc2)[C@@H](CO)N1C(C)=O	·	90.6	0.3	·	·	·	·
Cc1nn(C(=O)Cn2cc([N+](=O)[O-])cn2)c(C)c1Br	0.0	·	·	·	·	·	·
OC[C@H]1[C@@H](c2ccc(/C=C/c3ccccc3)cc2)[C@H]2CN(Cc3ccncc3)CCCCN21	·	-0.1	0.8	·	·	·	·
COC(=O)c1ccccc1NC(=O)C(C)NS(=O)(=O)c1ccc(F)cc1 (configuration not stated)	0.3	·	·	·	·	·	·
Cc1ccccc1-c1ccc([C@@H]2[C@@H](CO)N3CCCCN(S(=O)(=O)c4ccc(F)cc4)C[C@@H]23)cc1	·	108.1*	-1.2	109.5*	82.4	30.0	81.3*
C[C@@H]1CCCCO[C@H](CN(C)C(=O)Nc2ccc(C(F)(F)F)cc2)[C@@H](C)CN([C@@H](C)CO)C(=O)c2cc(NS(=O)(=O)c3ccc(F)cc3)ccc2O1	2.0	78.0	-0.5	·	·	·	·
Cn1c(SCc2nc3ccccc3c(=O)[nH]2)nnc1-c1cc2cc(Br)ccc2o1	-0.1	·	·	·	·	·	·
C[C@H](CO)N1C[C@H](C)[C@H](CN(C)Cc2ccccc2F)Oc2cc(C#CCN(C)C)ccc2S1(=O)=O	-1.9	82.3	-0.9	·	·	·	·
SMILES	IDH1 R132H inh	T cruzi growth-1	KDM4C inh	T cruzi growth-2	T cruzi growth-3	NIH3T3 tox	NIH3T3 tox 2
C[C@@H]1CN([C@H](C)CO)S(=O)(=O)c2ccc(/C=C/c3ccccc3)cc2O[C@@H]1CN(C)C(=O)Nc1cccc(F)c1	-3.0	124.1*	-2.0	101.4*	108.3*	22.2	29.6
O=C(C1CC1)N1CCCCN2[C@H](CO)[C@@H](c3ccc(C#CC4CC4)cc3)[C@@H]2C1	·	105.0*	·	97.7*	70.2	19.8	37.0*
Cc1noc(C)c1C(=O)N(C)C[C@H]1OCc2ccccc2-c2ccccc2C(=O)N([C@H](C)CO)C[C@H]1C	·	?	0.0	75.4	4.0	-7.0	9.6
NC(=O)c1c(NC(=O)CCSc2nc(-c3ccco3)cc(C(F)(F)F)n2)sc2c1CCCC2	4.5	·	·	·	·	·	·
C[C@H](CO)N1C[C@H](C)[C@H](CN(C)C(=O)Nc2ccc3c(c2)OCO3)Oc2cc(C#Cc3ccccc3)ccc2S1(=O)=O	0.2	130.7*	-0.4	108.1*	94.3	-18.0	19.4
COCC(=O)Nc1ccc2c(c1)[C@@H]1C[C@@H](CC(=O)NCc3ccc(-c4ccccc4)cc3)O[C@@H](CO)[C@@H]1O2	-1.2	?	1.7	34.5	-42.8	36.8*	23.3
C[C@@H]1CN([C@H](C)CO)C(=O)c2cc(NC(=O)CCC(F)(F)F)ccc2O[C@@H](C)CCCCO[C@H]1CN(C)S(=O)(=O)c1ccc(Cl)cc1	2.0	57.5	-0.1	·	·	·	·
C[C@@H]1CN([C@@H](C)CO)C(=O)c2cc(NC(=O)Nc3ccc(C(F)(F)F)cc3)ccc2O[C@@H]1CN(C)Cc1ccccc1	0.1	15.3	-0.7	·	·	·	·
COc1ccccc1-c1ccc2c(c1)O[C@H](CN(C)S(=O)(=O)c1ccc(F)cc1)[C@@H](C)CN([C@H](C)CO)S2(=O)=O	0.6	92.4	0.6	·	·	·	·
O=S(=O)(Cc1ccccc1)N1CCCCN2[C@H](C1)[C@H](c1ccc(-c3ccc(F)cc3)cc1)[C@@H]2CO	·	110.1*	0.1	101.4*	40.7	13.7	104.8*
Cc1cccc(N(CC(=O)Nc2ccccc2-c2ccccc2)S(C)(=O)=O)c1C	0.1	·	·	·	·	·	·
CCc1cnc(N2[C@H](C#N)[C@@H](c3ccc(-c4cccc(F)c4)cc3)[C@@H]2CO)s1	·	?	-1.7	104.4*	52.0	-3.9	100.0*
C[C@@H]1CCCCO[C@@H](CN(C)C(=O)Nc2cccc3ccccc23)[C@H](C)CN([C@H](C)CO)C(=O)c2cc(NC(=O)Cc3ccccc3)ccc2O1	0.9	98.2*	-3.1	101.9*	108.5*	-28.4	0.9
C[C@@H]1CCCCO[C@H](CN(C)S(=O)(=O)c2cccs2)[C@@H](C)CN([C@@H](C)CO)C(=O)c2cc(NS(=O)(=O)c3ccc(Cl)cc3)ccc2O1	·	92.8*	0.3	98.2*	99.4*	-15.6	-2.0
C[C@@H]1CN([C@@H](C)CO)C(=O)c2cc(NC(=O)NC3CCCCC3)ccc2O[C@H]1CN(C)Cc1ccc(Cl)c(Cl)c1	5.6	?	0.2	110.5*	43.1	8.2	3.1
O=C(CC(C(=O)O)N1CCCCC1)Nc1cccc2ccccc12 (configuration not stated)	0.4	·	·	·	·	·	·
